{"source": "ChEMBL document CHEMBL1153988", "about": "(J Med Chem, 2009)", "key": {"Mus musculus [1]": {"system": "Mus musculus", "assay": "Anticonvulsant activity in CF1 albino mouse assessed as protection against scMet-induced seizures at 30 mg/kg, ip after 0.5 hrs", "assay_type": "functional, organism-based", "parameters": "dose 30 mg/kg", "outline": "(§1)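 Adult male CF no. 1 albino mice (18-25 g) dosed intraperitoneally with compound suspended in 0.5% methylcellulose (0.01 mL/g). Convulsant challenge given subcutaneously as a 0.85% pentylenetetrazol solution in 0.9% saline. Read-out is animals protected over animals tested, with neurotoxicity scored in parallel.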"}, "Mus musculus [2]": {"system": "Mus musculus", "assay": "Anticonvulsant activity in CF1 albino mouse assessed as protection against 32 mA-current-induced seizure at 130 mg/kg, ip by 6Hz psychomotor seizure test", "assay_type": "functional, organism-based", "parameters": "dose 130 mg/kg", "outline": "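6 Hz psychomotor seizure test in male CF no. 1 mice, with compound given ip as a 0.5% methylcellulose suspension. Groups of 8 animals per dose. The 32 mA test used 25, 70 and 130 mg/kg; the 44 mA test used 25, 50, 75 and 100 mg/kg. ED50 and 95% confidence interval were obtained by probit analysis.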"}, "Rattus norvegicus [3]": {"system": "Rattus norvegicus", "assay": "Anticonvulsant activity in albino Sprague-Dawley rat assessed as protection against scMet-induced seizures at 25 mg/kg, po", "assay_type": "functional, organism-based", "parameters": "dose 25 mg/kg", "outline": "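Oral dosing of male Sprague-Dawley rats (100-150 g) with compound in 0.5% methylcellulose. Convulsant challenge given subcutaneously as a 2.82% pentylenetetrazol solution in 0.9% saline. Groups of about 8 rats per dose. For quantitation, doses spanning 0% to 100% protection were fitted by probit analysis to give ED50 with 95% confidence interval.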"}, "Rattus norvegicus [4]": {"system": "Rattus norvegicus", "assay": "Anticonvulsant activity in albino Sprague-Dawley rat assessed as protection against scMet-induced seizures at 50 mg/kg, po after 2 hrs", "assay_type": "functional", "outline": "(§2)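 Male Sprague-Dawley albino rats (100-150 g) were given the compound orally as a suspension in 0.5% methylcellulose. Seizures were induced by subcutaneous pentylenetetrazol, dissolved in 0.9% saline as a 2.82% solution. The read-out was animals protected over animals tested.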"}, "Mus musculus [5]": {"system": "Mus musculus", "assay": "Teratogenic effect in SWV mouse assessed as live fetuses at 336 mg/kg, ip administered on morning of day 8 of gestation", "assay_type": "toxicity, organism-based", "parameters": "dose 336 mg/kg, route intraperitoneal", "conditions": "in vivo"}, "Mus musculus [6]": {"system": "Mus musculus", "assay": "Anticonvulsant activity in CF1 albino mouse assessed as protection against maximal electroshock-induced seizures at 150 mg/kg, ip after 0.5 hrs", "assay_type": "functional, organism-based", "parameters": "dose 150 mg/kg", "outline": "(§3)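 Adult male CF no. 1 albino mice (18-25 g). Test compound suspended in 0.5% methylcellulose and given intraperitoneally at 0.01 mL/g body weight. Maximal electroshock challenge at the stated time. Read-out is the number of animals protected over the number tested; neurotoxicity is scored in parallel.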"}, "Mus musculus [7]": {"system": "Mus musculus", "assay": "Teratogenic effect in SWV mouse assessed as number of dead fetuses at 336 mg/kg, ip administered on morning of day 8 of gestation", "assay_type": "toxicity, organism-based", "parameters": "dose 336 mg/kg, route intraperitoneal", "conditions": "in vivo", "outline": "(§4)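 Inbred SWV mouse strain highly susceptible to VPA-induced neural tube defects. Each dam received a single ip injection on gestation day 8.5, dosed within 1.8-4.2 mmol/kg, against a control of 25% aqueous Cremophor EL. Groups were compared with the control, and with the matched VPA sodium-salt dose, by Fisher's exact test (p < 0.05).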"}, "Mus musculus [8]": {"organism": "Mus musculus", "assay": "Protective index, ratio of TD50 for CF1 albino mouse to ED50 for 32 mA current-induced CF1 albino mouse seizure model", "assay_type": "functional", "outline": "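Protective index is the mouse TD50 (minimal motor impairment) divided by the 6 Hz test ED50 at 32 or 44 mA. Male CF no. 1 mice were dosed ip in 0.5% methylcellulose, and values came from probit analysis.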"}, "Mus musculus [9]": {"system": "Mus musculus", "assay": "Teratogenic effect in SWV mouse assessed as live fetuses at 502 mg/kg, ip administered on morning of day 8 of gestation", "assay_type": "toxicity, organism-based", "parameters": "dose 502 mg/kg, route intraperitoneal", "conditions": "in vivo"}, "Mus musculus [10]": {"organism": "Mus musculus", "assay": "Protective index, ratio of TD50 for CF1 albino mouse to ED50 for scMet-induced CF1 albino seizure mouse model", "assay_type": "functional", "outline": "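Ratio of TD50 to ED50 (MES or scMet) in male CF no. 1 mice (18-25 g) given ip doses in 0.5% methylcellulose. TD50 comes from minimal motor impairment: the dose was varied until four points lay between no impairment and all animals impaired. Both TD50 and ED50 were derived by probit analysis with 95% confidence intervals.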"}, "Mus musculus [11]": {"system": "Mus musculus", "assay": "Anticonvulsant activity in CF1 albino mouse assessed as protection against maximal electroshock-induced seizures at 300 mg/kg, ip after 4 hrs", "assay_type": "functional, organism-based", "parameters": "dose 300 mg/kg", "outline": "as §3"}, "Mus musculus [12]": {"system": "Mus musculus", "assay": "Neurotoxicity in CF1 albino mouse at 300 mg/kg, ip after 4 hrs", "assay_type": "toxicity, organism-based", "parameters": "dose 300 mg/kg, route intraperitoneal", "conditions": "in vivo", "outline": "(§5)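 Male CF no. 1 albino mice (18-25 g) received a single ip dose as a suspension in 0.5% methylcellulose. The read-out was the number of animals showing neurotoxicity (minimal motor impairment) over the number tested.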"}, "Mus musculus [13]": {"system": "Mus musculus", "assay": "Anticonvulsant activity in CF1 albino mouse assessed as protection against maximal electroshock-induced seizures at 400 mg/kg, ip", "assay_type": "functional, organism-based", "parameters": "dose 400 mg/kg", "outline": "as §3"}, "Mus musculus [14]": {"system": "Mus musculus", "assay": "Teratogenic effect in SWV mouse assessed as number of dead fetuses at 671 mg/kg, ip administered on morning of day 8 of gestation", "assay_type": "toxicity, organism-based", "parameters": "dose 671 mg/kg, route intraperitoneal", "conditions": "in vivo", "outline": "as §4"}, "Rattus norvegicus [15]": {"system": "Rattus norvegicus", "assay": "Anticonvulsant activity in albino Sprague-Dawley rat assessed as protection against maximal electroshock-induced seizures at 50 mg/kg, po after 30 mins", "assay_type": "functional", "outline": "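Adult male Sprague-Dawley albino rats (100-150 g) dosed orally with compound suspended in 0.5% methylcellulose (0.04 mL per 10 g). Maximal electroshock challenge at the stated time. Protection is scored in 25% steps as the fraction of animals protected, with neurotoxicity recorded in parallel.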"}, "Mus musculus [16]": {"system": "Mus musculus", "assay": "Anticonvulsant activity in CF1 albino mouse assessed as protection against scMet-induced seizures at 50 mg/kg, ip", "assay_type": "functional, organism-based", "parameters": "dose 50 mg/kg", "outline": "as §1"}, "Rattus norvegicus [17]": {"system": "Rattus norvegicus", "assay": "Anticonvulsant activity in albino Sprague-Dawley rat assessed as protection against scMet-induced seizures at 50 mg/kg, po after 1 hr", "assay_type": "functional", "outline": "as §2"}, "Mus musculus [18]": {"system": "Mus musculus", "assay": "Anticonvulsant activity in CF1 albino mouse assessed as protection against maximal electroshock-induced seizures at 30 mg/kg, ip after 4 hrs", "assay_type": "functional, organism-based", "parameters": "dose 30 mg/kg", "outline": "as §3"}, "Mus musculus [19]": {"system": "Mus musculus", "assay": "Neurotoxicity in CF1 albino mouse at 300 mg/kg, ip after 0.5 hrs", "assay_type": "toxicity, organism-based", "parameters": "dose 300 mg/kg, route intraperitoneal", "conditions": "in vivo", "outline": "as §5"}, "Rattus norvegicus [20]": {"system": "Rattus norvegicus", "assay": "Anticonvulsant activity in albino Sprague-Dawley rat assessed as protection against pilocarpine-induced status epilepticus dosed ip after 30 mins of pilocarpine induction", "assay_type": "functional", "conditions": "0.5 h", "outline": "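Rat pilocarpine status epilepticus model. Compound is given 30 min after pilocarpine status induction, or after the first stage III seizure. Seizure severity is rated on the Racine scale and scored as protection or no protection. Doses of 50, 75 and 100 mg/kg were used, with 7, 6 and 7 rats respectively. ED50 was derived by probit analysis.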"}, "Rattus norvegicus [21]": {"organism": "Rattus norvegicus", "assay": "Protective index, ratio of TD50 for albino Sprague-Dawley rat to ED50 for scMet-induced albino Sprague-Dawley rat seizure model", "assay_type": "functional", "outline": "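Protective index is the rat TD50 (minimal motor impairment) divided by the ED50 in the MES or sc pentylenetetrazol test. Male Sprague-Dawley rats were dosed orally in 0.5% methylcellulose, and both values came from probit analysis.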"}, "Mus musculus [22]": {"system": "Mus musculus", "assay": "Anticonvulsant activity in CF1 albino mouse assessed as protection against scMet-induced seizures at 100 mg/kg, ip", "assay_type": "functional, organism-based", "parameters": "dose 100 mg/kg", "outline": "as §1"}, "Mus musculus [23]": {"system": "Mus musculus", "assay": "Neurotoxicity in CF1 albino mouse assessed as minimal motor impairment at 150 mg/kg, ip", "assay_type": "toxicity, organism-based", "parameters": "dose 150 mg/kg, route intraperitoneal", "conditions": "in vivo", "outline": "as §5"}, "Mus musculus [24]": {"system": "Mus musculus", "assay": "Anticonvulsant activity in CF1 albino mouse assessed as protection against maximal electroshock-induced seizures at 300 mg/kg, ip after 0.5 hrs", "assay_type": "functional, organism-based", "parameters": "dose 300 mg/kg", "outline": "as §3"}, "Mus musculus [25]": {"system": "Mus musculus", "assay": "Anticonvulsant activity in CF1 albino mouse assessed as protection against scMet-induced seizures at 100 mg/kg, ip after 0.5 hrs", "assay_type": "functional, organism-based", "parameters": "dose 100 mg/kg", "outline": "as §1"}}, "note": "Calls of active or inactive are those of the source. No cut-off for these calls is given here."}
{"smiles": "CC1(C)C(C)(C)C1(F)C(N)=O", "values": [{"measurement": "Activity", "setting": "Mus musculus [1]", "result": "Non-toxic"}, {"measurement": "Activity", "setting": "Mus musculus [2]", "result": "Active"}, {"measurement": "Activity", "setting": "Rattus norvegicus [3]", "result": "Active"}, {"measurement": "Activity", "setting": "Rattus norvegicus [4]", "result": 75, "unit": "%"}, {"measurement": "Activity", "setting": "Mus musculus [5]", "result": 90.2, "unit": "%"}, {"measurement": "Activity", "setting": "Mus musculus [6]", "result": "inactive"}, {"measurement": "Activity", "setting": "Mus musculus [7]", "result": 0}, {"measurement": "PI", "setting": "Mus musculus [8]", "result": 2.1}, {"measurement": "Activity", "setting": "Mus musculus [9]", "result": 73.2, "unit": "%"}, {"measurement": "PI", "setting": "Mus musculus [10]", "result": 3.2}, {"measurement": "Activity", "setting": "Mus musculus [11]", "result": "Non-toxic"}, {"measurement": "Activity", "setting": "Mus musculus [12]", "result": "Non-toxic"}, {"measurement": "Activity", "setting": "Mus musculus [13]", "result": "Active"}, {"measurement": "Activity", "setting": "Mus musculus [14]", "result": 0}, {"measurement": "Activity", "setting": "Rattus norvegicus [15]", "result": "inactive"}, {"measurement": "Activity", "setting": "Mus musculus [16]", "result": "Active"}, {"measurement": "Activity", "setting": "Rattus norvegicus [17]", "result": 75, "unit": "%"}, {"measurement": "Activity", "setting": "Mus musculus [18]", "result": "Non-toxic"}, {"measurement": "Activity", "setting": "Mus musculus [19]", "result": "Toxic"}, {"measurement": "ED50", "setting": "Rattus norvegicus [20]", "result": 80, "unit": "mg/kg"}, {"measurement": "PI", "setting": "Rattus norvegicus [21]", "result": 20}, {"measurement": "Activity", "setting": "Mus musculus [22]", "result": "Active"}, {"measurement": "Activity", "setting": "Mus musculus [23]", "result": "Toxic"}, {"measurement": "Activity", "setting": "Mus musculus [24]", "result": "Toxic"}, {"measurement": "Activity", "setting": "Mus musculus [25]", "result": "Toxic"}]}
